Published values collected from several papers.
Compare with care: the assays were run in different laboratories.
Target: Mitogen-activated protein kinase kinase kinase 19 (MAP3K19, Homo sapiens, UniProt Q56UN5)
Residues used in one study (Q56UN5 1-1328): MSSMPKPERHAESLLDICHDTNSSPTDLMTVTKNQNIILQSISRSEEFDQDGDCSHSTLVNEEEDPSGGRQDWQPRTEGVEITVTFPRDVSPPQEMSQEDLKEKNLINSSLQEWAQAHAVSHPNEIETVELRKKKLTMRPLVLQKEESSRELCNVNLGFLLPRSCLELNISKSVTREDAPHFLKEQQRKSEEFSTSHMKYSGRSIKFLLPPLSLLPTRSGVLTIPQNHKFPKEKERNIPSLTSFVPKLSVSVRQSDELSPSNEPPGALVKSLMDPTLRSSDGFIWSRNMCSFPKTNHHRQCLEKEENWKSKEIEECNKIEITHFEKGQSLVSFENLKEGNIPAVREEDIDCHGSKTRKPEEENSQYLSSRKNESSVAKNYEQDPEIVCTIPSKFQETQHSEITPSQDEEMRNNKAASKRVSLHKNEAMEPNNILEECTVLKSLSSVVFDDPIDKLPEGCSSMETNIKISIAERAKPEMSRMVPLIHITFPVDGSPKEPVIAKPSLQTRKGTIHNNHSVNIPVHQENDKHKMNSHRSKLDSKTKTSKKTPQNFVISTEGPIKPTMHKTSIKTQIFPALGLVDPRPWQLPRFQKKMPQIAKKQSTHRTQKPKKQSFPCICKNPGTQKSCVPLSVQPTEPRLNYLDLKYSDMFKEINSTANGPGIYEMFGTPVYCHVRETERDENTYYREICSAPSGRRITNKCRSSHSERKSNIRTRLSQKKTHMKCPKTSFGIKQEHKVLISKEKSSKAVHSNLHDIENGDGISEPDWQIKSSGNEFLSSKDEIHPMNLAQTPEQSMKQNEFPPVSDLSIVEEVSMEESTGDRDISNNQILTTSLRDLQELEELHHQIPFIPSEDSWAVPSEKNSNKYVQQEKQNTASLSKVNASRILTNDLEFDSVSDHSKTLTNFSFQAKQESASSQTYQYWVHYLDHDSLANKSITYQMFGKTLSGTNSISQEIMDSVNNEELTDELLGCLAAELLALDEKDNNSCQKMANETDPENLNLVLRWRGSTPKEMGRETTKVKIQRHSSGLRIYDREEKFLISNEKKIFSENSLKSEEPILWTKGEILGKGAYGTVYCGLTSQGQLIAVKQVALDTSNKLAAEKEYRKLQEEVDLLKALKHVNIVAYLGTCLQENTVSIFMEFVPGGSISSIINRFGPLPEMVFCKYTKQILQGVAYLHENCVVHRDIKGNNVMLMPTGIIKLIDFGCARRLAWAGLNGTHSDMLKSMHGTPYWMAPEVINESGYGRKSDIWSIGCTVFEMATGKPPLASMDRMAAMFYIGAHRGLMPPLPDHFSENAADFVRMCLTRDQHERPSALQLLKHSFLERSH

SMILES | read-out | technique | concentration | remaining binding [%]
CCN1CCN(Cc2ccc(C(=O)Nc3ccc(C)c(Oc4ccc5c(c4)CC(=O)N5)c3)cc2C(F)(F)F)CC1 | binding | competition with immobilised ligand | 1 µM | 100
CNCc1ccccc1-c1csc([C@H](C)Nc2nc(C)nc3cc(OC)c(OC)cc23)c1 | cell-free assay | competition with immobilised ligand | 1 µM | 78
Cc1cnc(Nc2ccc(C(=O)N3CCC(N4CCCC4)CC3)cc2)nc1-c1cc2ccccc2s1 | binding | competition with immobilised ligand | 1 µM | 0
C[C@@H](c1ccc(-n2cnc3c(N)ncnc32)cc1)N1CCc2nn(C)c(Cc3ccccc3)c2C1=O | binding | competition with immobilised ligand | 0.1 µM | 47
O=C(NCCCN1CCOCC1)c1ccc(Nc2ncc(Cl)c(-c3ccc(Cl)s3)n2)cc1 | binding | competition with immobilised ligand | 1 µM | 0
Cc1cc(NC(=O)c2cccc(S(F)(F)(F)(F)F)c2)cc(-n2ccn3nc(-c4cccnc4)cc23)c1 | cell-free assay | competition with immobilised ligand | 1 µM | 100
Cc1cnn2ncc(-c3ccnc(N(C)C)n3)c2c1 | binding | – | 1 µM | 75
O=C(NCCCC1CCCCC1)c1ccc(CNC(=O)c2cnn(-c3ccccc3)c2C(F)(F)F)cc1 | cell-free assay | competition with immobilised ligand | 0.1 µM | 89
CN(CCCC(F)(F)F)c1nccc(-c2cnn3ncccc23)n1 | binding | – | 1 µM | 95
COc1ccc2c(c1)O[C@@H](c1ccc(OC)c(OC)c1)C[C@H]2NC(=O)C1(c2ccc3c(c2)OC(F)(F)O3)CC1 | cell-free assay | competition with immobilised ligand | 1 µM | 83
CC1CCCN1c1nccc(-c2cnn3ncccc23)n1 (stereo not drawn) | binding | – | 1 µM | 95
O=C(NCC1CCOCC1)c1n[nH]cc1NC(=O)c1c(F)cccc1F | binding | competition with immobilised ligand | 1 µM | 52
COc1cnc(Nc2cccc(S(N)(=O)=O)c2)nc1N1CCN(c2ccccc2)C(=O)C1 | binding | competition with immobilised ligand | 1 µM | 32
CC(=O)C1=C(C)N(c2cccc(C(F)(F)F)c2)C(=O)N[C@@H]1c1ccc(C#N)nc1 | cell-free assay | competition with immobilised ligand | 1 µM | 93
F[C@@H]1CCN(c2nccc(-c3cnn4ncccc34)n2)C1 | binding | – | 1 µM | 89
c1cncc(-c2cccc(Nc3nccc(NC4CCCCC4)n3)c2)c1 | binding | competition with immobilised ligand | 10 µM | 18
O=C(c1ccc(Nc2ncc(Cl)c(-c3ccc(Cl)s3)n2)cc1)N1CCC(N2CCCC2)CC1 | binding | competition with immobilised ligand | 1 µM | 0
N[C@H]1CCN(c2nccc(-c3cnn4ncccc34)n2)C1 | binding | – | 1 µM | 79
Nc1ncc2c(n1)-c1c([nH]c3ccc(C#CC4CC4)cc13)CCCC2 | binding | competition with immobilised ligand | 1 µM | 64
CCCOc1ccc([C@@H]2[C@@H](C(=O)O)[C@H](c3ccc4c(c3)OCO4)CN2CC(=O)Nc2c(CC)cccc2CC)cc1 | cell-free assay | competition with immobilised ligand | 1 µM | 93
CN(C)c1ncc(F)c(-c2cnn3ncccc23)n1 | binding | – | 1 µM | 69
